In paper PMC2196149 (The Journal of Experimental Medicine, 1997):
Primed or numbered codes have the meaning given here. No end group written: not given here. *: point of attachment. IASA″ = iodo-4-azidosalicylic acid, on the N-terminus in place of PbCS S-252; Benzoyl(4-N3) = [N-]=[N+]=Nc1ccc(C(=O)*)cc1; IASA = iodo-4-azidosalicylic acid

Columns and labels:
TCR on CTL S17 = assay: TCR-ligand dissociation, clone S17; assay type: binding, mice; conditions: preliminary, unpublished results
S15 CTL = assay: 51Cr release cytolytic assay, P815 targets, clone S15; assay type: cell-based, mice; conditions: 51Cr-labeled P815 targets; partial recognition
Outline: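 Cloned CTL are tested on 51Cr-labeled P815 mastocytoma targets (DMEM, 5% FCS, 10 mM Hepes), 2 × 10^3/well, with threefold dilutions of peptide derivative. CTL (6 × 10^3/well) added after 15 min; 4 h at 37°C. Supernatant 51Cr measured. Specific lysis = 100 × (experimental − spontaneous)/(total − spontaneous release).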

S14 CTL = assay: inhibition of recognition of photocross-linked IASA-YIPSAEK; assay type: cell-based, mice; conditions: P815 cells photocross-linked with suboptimal IASA-YIPSAEK(ABA)I (Fig. 5 B)
[1] = test system: seven IASA-YIPSAEK(ABA)I-specific CTL clones; assay: 51Cr release cytolytic assay, P815 targets, seven CTL clones; assay type: cell-based, mice; conditions: clones S1, S4, S14, S15, S17, S18, T1; 51Cr-labeled P815 targets; wt = 1 (Fig. 3 A)
S15 CTL / A20 cells = assay: 51Cr release cytolytic assay, A20 targets, clone S15; assay type: cell-based, mice; conditions: 51Cr-labeled A20 cells, E/T 3:1, 8 h; representative experiment (Fig. 4 A)
Outline: (§1)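 Murine H-2Kd-restricted CTL clone specific for a photoreactive derivative of a Plasmodium berghei circumsporozoite 252–260 peptide. Targets are 51Cr-labeled A20 B lymphoma cells or their Fas-lacking variant, 2 × 10^3/well, in threefold dilutions of peptide derivative in DMEM + 5% FCS + 10 mM Hepes. CTL (6 × 10^3/well) added after 15 min; 8 h at 37°C. Supernatant 51Cr counted. Specific lysis = 100 × (experimental − spontaneous)/(total − spontaneous).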

[2] = test system: S15 CTL / A20 Fas^− cells; assay: 51Cr release cytolytic assay, A20 Fas^− targets, clone S15; assay type: cell-based, mice; conditions: 51Cr-labeled A20 Fas^− cells, E/T 3:1, 8 h; representative experiment (Fig. 4 B)
Outline: as §1

TCR on CTL S4 = assay: TCR-ligand dissociation, clone S4; assay type: binding, mice; conditions: preliminary, unpublished results
TCR on CTL T1 = assay: TCR-ligand dissociation, clone T1; assay type: binding, mice; conditions: preliminary, unpublished results

P255S ({IASA}-YISSAEK(Benzoyl(4-N3))I; not fully specified)
dissociation of ligand from TCR compared with wild-type ligand (TCR on CTL S17): considerably slower

IASA-YIPSAEK(IASA)I
plateau of specific lysis, S15 CTL (S15 CTL): even lower plateau of lysis

P255L ({IASA}-YILSAEK(Benzoyl(4-N3))I; not fully specified)
concentration required for maximal inhibition relative to K259(BA), S14 CTL (S14 CTL): ~10 fold

IASA-YIPSAEK(ASA)I [K259(ASA)]
normalized relative antigenic activities over seven CTL clones [1]: efficiently recognized by all clones, except by clone S15 | specific lysis at half-maximum, A20 cells, S15 CTL (S15 CTL / A20 cells): 13% | concentration for half-maximal lysis of A20 Fas^− cells by S15 CTL [2]: not detectably lysed | plateau of specific lysis, S15 CTL (S15 CTL): ≤ 30%

I254A ({IASA}-YAPSAEK(Benzoyl(4-N3))I)
normalized relative antigenic activities over seven CTL clones [1]: 0.1 to 6

S256A ({IASA″}-YIPAAEK(Benzoyl(4-N3))I)
dissociation of ligand from TCR compared with wild-type ligand (TCR on CTL S17): faster | normalized relative antigenic activities over seven CTL clones [1]: 0.1 to 6

E258A ({IASA}-YIPSAAK(Benzoyl(4-N3))I)
dissociation of ligand from TCR compared with wild-type ligand (TCR on CTL S4): considerably slower

P255A ({IASA}-YIASAEK(Benzoyl(4-N3))I; not fully specified)
normalized relative antigenic activities over seven CTL clones [1]: 0.1 to 6 | dissociation of ligand from TCR compared with wild-type ligand (TCR on CTL T1): faster
